Data taken from ChEMBL document CHEMBL1144761, “Bioactive polybrominated diphenyl ethers from the marine sponge Dysidea sp” (J Nat Prod, 2008).
The source made the active and inactive calls. The calls are words filed in the database; no cut-off is given here.

Columns and labels:
[1] = test system: Streptomyces; assay: Antibacterial activity against Streptomyces 85E assessed as bald phenotype at 10 ug/disk after 30 hrs by hyphae formation inhibition assay; assay type: functional; details: read-out: IZ
In short: (§1)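 Mycelial fragments spread on minimal medium ISP 4 agar to form a lawn; compound-impregnated 6 mm paper disks placed on surface; incubated 30 h at 30 °C. Zone diameter recorded as clear (growth and sporulation inhibited) or bald (substrate hyphae without aerial hyphae); >9 mm counted active. Stocks in DMSO or methanol; solvent negative control, surfactin positive control.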

[2] = test system: Streptomyces; assay: Antibacterial activity against Streptomyces 85E assessed as bald phenotype at 5 ug/disk after 30 hrs by hyphae formation inhibition assay; assay type: functional; details: read-out: IZ; in short: as §1
[3] = test system: Streptomyces; assay: Antibacterial activity against Streptomyces 85E assessed as bald phenotype at 2.5 ug/disk after 30 hrs by hyphae formation inhibition assay; assay type: functional; details: read-out: IZ; in short: as §1
[4] = test system: MCF7; assay: Antiproliferative activity against human MCF7 cells; assay type: functional, cell-based
In short: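 MCF-7 cells grown in IMEM with 5% FBS and penicillin/streptomycin at 37 °C, 5% CO2, plated in 96-well plates with compounds in DMSO at five concentrations. After 2 days, glutaraldehyde-fixed, crystal violet-stained, dye solubilised in Triton X-100, A560 minus A405 read. % growth relative to day-0 and DMSO wells; IC50 read graphically from dose–response curve, triplicate.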

[5] = test system: Streptomyces; assay: Antibacterial activity against Streptomyces 85E assessed as clear zone at 20 ug/disk after 30 hrs by hyphae formation inhibition assay; assay type: functional; details: read-out: IZ; in short: as §1
[6] = test system: Streptomyces; assay: Antibacterial activity against Streptomyces 85E assessed as bald phenotype at 20 ug/disk after 30 hrs by hyphae formation inhibition assay; assay type: functional; details: read-out: IZ; in short: as §1
[7] = test system: Streptomyces; assay: Antibacterial activity against Streptomyces 85E assessed as clear zone at 10 ug/disk after 30 hrs by hyphae formation inhibition assay; assay type: functional; details: read-out: IZ; in short: as §1
[8] = test system: Streptomyces; assay: Antibacterial activity against Streptomyces 85E assessed as clear zone at 5 ug/disk after 30 hrs by hyphae formation inhibition assay; assay type: functional; details: read-out: IZ; in short: as §1
[9] = test system: Streptomyces; assay: Antibacterial activity against Streptomyces 85E assessed as clear zone at 2.5 ug/disk after 30 hrs by hyphae formation inhibition assay; assay type: functional; details: read-out: IZ; in short: as §1
[10] = test system: MCF7; assay: Cell cycle arrest in human MCF7 cells by accumulation at G1 phase at 10 uM by flow cytometry; assay type: functional, cell-based
In short: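 MCF-7 cells, 1 × 10^5 per well, held 2 days in serum-free, antibiotic-free, phenol red-free IMEM to induce G1 arrest. Compound or DMSO added 30 min before FBS to 5% final; serum-free wells as negative controls; U0126 50 µM comparator. After 24 h, cells fixed in ice-cold 80% ethanol, propidium iodide stained, phases measured by flow cytometry; n = 3.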

[11] = test system: MCF7; assay: Cytotoxicity against human MCF7 cells at >10 uM; assay type: functional, cell-based

Row | Compound | zone of inhibition at 10 µg/disc [1] [mm] | zone of inhibition at 5 µg/disc [2] [mm] | zone of inhibition at 2.5 µg/disc [3] [mm] | IC50 [4] [µM] | zone of inhibition at 20 µg/disc [5] [mm] | zone of inhibition at 20 µg/disc [6] [mm] | zone of inhibition at 10 µg/disc [7] [mm] | zone of inhibition at 5 µg/disc [8] [mm] | zone of inhibition at 2.5 µg/disc [9] [mm] | Activity [10] | Activity [11]
1 | Oc1c(Oc2ccc(Br)cc2Br)ccc(Br)c1Br | 14 | 13 | 10 | 7.23 | 13 |  |  |  |  |  | 
2 | Oc1c(Br)c(Br)cc(Br)c1Oc1ccc(Br)cc1Br | 13 | 11 | 10 | 7.52 |  | 14 |  |  |  |  | 
3 | COc1c(O)c(Oc2ccc(Br)cc2Br)c(Br)c(Br)c1Br | 12 | 11 | 10 | 8.69 |  | 12 |  |  |  |  | 
4 | Oc1c(Br)c(Br)cc(Br)c1Oc1ccccc1Br |  |  |  | 6.96 | 20 |  | 18 | 13 | 12 |  | 
5 | Oc1cc(Br)cc(Br)c1Oc1ccc(Br)cc1Br |  |  |  | 2.84 | 20 |  | 17 | 16 | 13 | Active | Active
6 | Oc1c(Br)cc(Br)c(Br)c1Oc1ccc(Br)cc1Br | 2 | 15 | 13 | 8.73 | 12 | 3 | 12 |  |  |  | 
7 | Oc1c(Br)c(Br)c(Br)c(Br)c1Oc1ccc(Br)cc1Br |  | 12 | 12 | 9.48 | 15 |  | 13 |  |  |  | 
8 | Oc1c(Br)ccc(Br)c1Oc1ccc(Br)cc1Br |  | 11 | 10 | 6.89 | 14 |  | 13 |  |  |  | 
9 | Oc1c(Br)cc(Br)cc1Oc1ccc(Br)cc1Br | 13 | 12 | 10 | 8.9 | 13 |  |  |  |  |  | 
